Screens (PubChem BioAssay)
DNA FID counter – fluorescent intercalator displacement, NS3 helicase counter-screen | DNA fluorescent intercalator displacement, fluorescence | inhibition, % at 7.9 µM | 290,000 compounds, 0.17% hits | AID 1845; in the data active means inhibition above about 37%;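 further: 0% = vehicle and 100% = reference compound; higher means more ethidium bromide displaced from hairpin DNA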
VIM-2 inhibitor – blocks Pseudomonas aeruginosa VIM-2 metallo-beta-lactamase | purified VIM-2, nitrocefin hydrolysis, epi-absorbance fluorescence | inhibition, % at 5.6 µM | 290,000 compounds, 0.89% hits | AID 1527;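 active means inhibition above the mean of all tested compounds plus 3 SD, cutoff set per screening run, cut at about 7.5% in these data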;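 further: red hydrolysis product quenches plate fluorescence so inhibitors raise well fluorescence; 0% = enzyme with DMSO and 100% = DMSO without enzyme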
RAD54 branch – inhibitors of human RAD54 branch migration. AID 602329. 360,000 compounds, 0.14% hits. inhibition, % at 10.4 µM. RAD54 Holliday junction branch migration, FAM/BHQ fluorescence;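 active means mean normalized replicate activity at least 40 and at least half of replicates scoring 40 or more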;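 further: 0% = median of neutral control wells and 100% = median of positive control wells; inhibitors cause a drop in the FAM fluorescence signal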
Target sequence (Q92698 whole entry, looked up): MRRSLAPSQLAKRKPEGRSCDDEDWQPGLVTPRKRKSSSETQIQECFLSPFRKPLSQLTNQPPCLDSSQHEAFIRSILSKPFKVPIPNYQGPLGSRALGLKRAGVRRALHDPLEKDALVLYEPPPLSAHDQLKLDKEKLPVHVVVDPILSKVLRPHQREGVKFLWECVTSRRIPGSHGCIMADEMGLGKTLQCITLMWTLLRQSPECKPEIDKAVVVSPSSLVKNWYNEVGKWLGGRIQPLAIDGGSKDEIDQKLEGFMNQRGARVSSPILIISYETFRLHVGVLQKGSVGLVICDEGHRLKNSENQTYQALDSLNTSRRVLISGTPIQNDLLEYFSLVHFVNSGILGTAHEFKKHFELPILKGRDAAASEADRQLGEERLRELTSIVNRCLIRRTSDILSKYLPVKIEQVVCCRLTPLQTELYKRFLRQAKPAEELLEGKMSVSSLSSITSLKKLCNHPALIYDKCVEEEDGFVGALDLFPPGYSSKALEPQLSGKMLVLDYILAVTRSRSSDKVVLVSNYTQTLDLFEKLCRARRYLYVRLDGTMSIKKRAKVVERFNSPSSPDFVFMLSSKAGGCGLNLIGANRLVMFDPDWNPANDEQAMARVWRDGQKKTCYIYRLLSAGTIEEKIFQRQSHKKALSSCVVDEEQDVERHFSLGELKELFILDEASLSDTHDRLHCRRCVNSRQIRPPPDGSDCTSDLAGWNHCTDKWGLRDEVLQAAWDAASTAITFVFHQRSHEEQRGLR
IMP-1 inhibitor – blocks Pseudomonas aeruginosa IMP-1 metallo-beta-lactamase. purified IMP-1, nitrocefin hydrolysis, epi-absorbance fluorescence. inhibition, % at 5.6 µM. 290,000 compounds, 0.45% hits. AID 1556;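 active means inhibition above the mean plus 3 SD of all compounds in the same screening run, cut at about 4.5% in these data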;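 further: 0% = IMP-1 with DMSO and 100% = DMSO wells lacking enzyme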
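Material – recombinant IMP-1 enzyme, purified · Amount – IMP-1 0.2 nM before substrate addition · Medium – HEPES buffer pH 7.1 with ZnSO4 and Brij 35 · Timing – 25 °C, 15 min preincubation, 25 min reaction · Measured by – plate fluorescence quenching by hydrolysis product, ex 480/em 530 nm · Read-out – percent enzyme inhibition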
PvdQ inh – P. aeruginosa PvdQ acylase inhibition; inhibition, % at 10 µM; purified PvdQ acylase, fluorescence plate reader; AID 488965; 340,000 compounds, 0.063% hits; in the data active means inhibition above about 30%, passing the limit was not always enough;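 further: 0% = vehicle neutral wells and 100% = reference inhibitor wells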
An asterisk follows results filed as active; x = no result shown; ! = not active in a repeat. Rows were chosen to be rich in hits. Some 1% of all compounds tested hit in one or more screens of this group.

SMILES	DNA FID counter	VIM-2 inhibitor	RAD54 branch	IMP-1 inhibitor	PvdQ inh
NNC(=O)COc1ccc(-c2nccc(-c3ccc(F)cc3)n2)cc1	-29	-1	-2	-1	10
Cc1cc(=O)oc2c(C)c(OCC(=O)NCCCN3CCCC3=O)ccc12	-26	1	15	-3	-13
CCOc1ccccc1N(CC(=O)N1CCCCCC1)S(C)(=O)=O	-8	-1	-3	-2	-7
CCCc1cn(CC[C@@H]2CC[C@H](NS(=O)(=O)c3ccccc3Cl)[C@@H](CO)O2)nn1	x	x	-2	x	x
CCCN(CCC)CCNC(=O)c1cc2c(=O)n(C)c3ccccc3c2n1C	11	22*	55*	-4	1
CN1CCc2c(sc(NC(=O)c3ccc(S(=O)(=O)N4CCCC4)cc3)c2C(N)=O)C1	-6	3	-15	-2	-6
CCc1nnc(N2CCN(c3ncnc4c3oc3ccccc34)CC2)s1	-28	12*	3	-1	-7
CCO[C@@H]1OC(C(=O)N2CCN(Cc3ccc4c(c3)OCO4)CC2)=C[C@H](C(C)(C)C)[C@H]1CCCO	x	x	-7	x	x
CC1=CC(C)(C)N(C(=O)CNC2CCCC2)c2cc(C)ccc21	24	-5	x	34*	-5
CCOC(=O)C(NC=O)(NC(C)(C)C)C(=O)OCC	-1	-2	-18	4.8*	-9
COc1ccc2cc3[n+](cc2c1OC)CCc1cc2c(cc1-3)OCO2	0	-2	72*	-3	0
C[C@@H]1CN([C@H](C)CO)C(=O)c2cccc(NC(=O)c3ccc(-c4nccs4)cc3)c2O[C@H]1CN(C)S(=O)(=O)c1ccc(Cl)cc1	x	x	-8	x	x
COc1cc2[nH]c(=O)n(Cc3ccc(C(=O)N4CCC(N5CCCCC5)CC4)cc3)c(=O)c2cc1OC	8	-2	40	-3	-17
CCSc1ccc(-c2cccc([N+](=O)[O-])c2)nn1	7	-2	-4	-2	48*
O=C(CCN1C(=O)/C(=C\C=C\c2ccccc2)SC1=S)Nc1ccccc1C(=O)O	25	0	4	8.1*	4
COCC(=O)Nc1ccc2c(c1)C(=O)N(C)[C@@H]1CC[C@@H](CC(=O)Nc3cn(C)nc3C)O[C@H]1CO2	x	x	-16	x	x
COc1cccc(Nc2nc(-c3cccnc3)cs2)c1	-3	0	2	-1	-14
CC(=O)c1ccc(N2CCN(C(=S)Nc3ccc(Oc4ccccc4)cc3)CC2)cc1	-8	-3	x	-5	-1
c1cncc(-c2ccnc3ncnn23)c1	1	-1	x	-3	-9
Cc1coc2c(C)c3oc(=O)c(CCC(=O)NCCN4CCOCC4)c(C)c3cc12	0	8.2*	12	-1	-5
C[C@H]1CCCCO[C@@H](CN(C)C(=O)NC2CCCCC2)[C@@H](C)CN([C@@H](C)CO)C(=O)c2cc(NC(=O)C3CCCCC3)ccc2O1	x	x	6	x	x
CCNC(=O)Nc1ccc2c(c1)C(=O)N(C)[C@@H]1CC[C@@H](CC(=O)NCCN3CCCC3)O[C@H]1CO2	x	x	1	x	x
C[C@H]1CN([C@@H](C)CO)C(=O)c2cc(NC(=O)Nc3cccc4ccccc34)ccc2O[C@@H]1CN(C)CC1CCCCC1	x	x	12	x	x
CN1CCN(C(=O)C[C@@H]2C[C@@H]3c4cc(NC(=O)Nc5ccccc5)ccc4O[C@@H]3[C@H](CO)O2)CC1	x	x	2	x	x
C[C@@H]1CN([C@@H](C)CO)C(=O)c2cc(NC(=O)CCCN(C)C)ccc2O[C@H]1CN(C)C(=O)Nc1ccc(F)cc1	x	x	7	x	x
SMILES	DNA FID counter	VIM-2 inhibitor	RAD54 branch	IMP-1 inhibitor	PvdQ inh
CCCc1cn(CC[C@H]2CC[C@H](NC(=O)Nc3ccccc3F)[C@@H](CO)O2)nn1	x	x	-2	x	x
O=C1c2ccccc2C(=O)N1Cc1ccco1	1	-4	-6	-4	0
CCOCCCNC(=O)c1cn(C)c(=O)c2cc(OC)c(OC)cc12	-4	-1	7	4.7*	-17
Cn1nc(-c2ccccc2)cc1NS(=O)(=O)c1ccccc1	-10	0	x	-1	-19
COc1cccc(/C=C2\Oc3cc(OCC(=O)N4Cc5ccccc5C[C@H]4C(=O)O)ccc3C2=O)c1	11	9.8*	-1	-1	-2
O=C(C[C@H]1C=C[C@H](NC(=O)CC2CC2)[C@@H](CO)O1)NCc1ccc(Cl)cc1	x	x	6	x	x
CN(CC(=O)NCc1ccccc1)Cc1cccc(F)c1	9	-2	1	5.6*	-9
CSc1nnc(-c2ccc(NC(N)=S)cc2)o1	-3	1	x	4.6*	-16
CCNC(=O)c1ccc2c(c1)C1C3CCC(C3)C1C(c1ccccc1)N2 (stereo not given)	96*	-3	x	-2	-9
CNc1ncc(Cc2ccccc2)s1	1	0	-9	40*	-3
COC(=O)COc1ccc(C2Nc3c(Cl)ccc(C(=O)O)c3C3C=CCC32)cc1 (stereo not given)	-16	-2	x	12*	-19
O=C(O)CC(C(=O)O)N1C(=O)/C(=C/C=C/c2ccco2)SC1=S (stereo not given)	0	4	13	-4	-10
Nc1cccc2[nH]c(C(F)(F)F)nc12	7	3	x	15*	-3
CCOC(=O)c1c(C)oc2c1cc(NS(=O)(=O)c1ccc(C(=O)O)cc1)c1ccccc12	-10	0	-11	9.7*	-14
COc1ccc(OC)c(C2Nc3c(Cl)ccc(C(=O)O)c3C3C=CCC32)c1 (stereo not given)	-21	-1	x	11*	-1
O=C(N[C@H]1CC[C@H](CCNS(=O)(=O)c2ccccc2Cl)O[C@H]1CO)c1ccc(F)cc1	x	x	-4	x	x
Cc1nc2ccccc2c2oc(C(=O)NC3CC3)cc12	-7	8.4*	5	0	-5
COc1ccc(CCNC(=O)c2cc3c(=O)n4ccccc4nc3n(Cc3ccco3)c2=N)cc1OC	-3	8.1*	16	-3	-12
O=C(C[C@H]1C=C[C@H](NC(=O)c2cccnc2)[C@H](CO)O1)NCc1ccc(Cl)c(Cl)c1	x	x	-6	x	x
CC(C)CC#Cc1ccc2c(c1)O[C@@H](CN(C)C(=O)Cc1ccccn1)[C@H](C)CN([C@@H](C)CO)S2(=O)=O	x	x	0	x	x
Cc1c(OCC(=O)N[C@H](C(=O)O)c2ccccc2)ccc2c3c(c(=O)oc12)CCCC3	-28	12*	-2	-5	-6
Cc1cccc(S(=O)(=O)N2C[C@H](O)COC[C@@H]3O[C@@H](CC(=O)N4CCN(C)CC4)CC[C@H]32)c1	x	x	-13	x	x
CN1CCN(c2nc(-c3ccc(Cl)cc3)nc3ccccc23)CC1	39*	3	34	3	-21
C[C@@H]1CN([C@@H](C)CO)C(=O)c2cc(NS(=O)(=O)c3ccccc3)ccc2O[C@H]1CN(C)Cc1ccccc1	x	x	6	x	x
C[C@@H]1CN([C@@H](C)CO)C(=O)Cc2cc(NC(=O)c3ccncc3)ccc2O[C@H]1CN(C)Cc1ccccc1	x	x	-3	x	x
COc1ccc(CCNC(=O)c2cc3c(=O)n4ccccc4nc3n(CCCN3CCOCC3)c2=N)cc1	48*	10*	46	-4	0
COCCNC(=S)Nc1ccc2nc(N3CCN(C)CC3)cc(C)c2c1	12	2	22	-5	12
